# Screens: PubChem, Broad Institute
# The list is not random: actives were taken first. Their share in the collection is about 3.5%.
# FGF22 binding: binders of human FGF22 protein, primary screen, FGF22 synaptogenesis inhibitor project, biophysical, thermal shift, single point. Fibroblast growth factor 22 (Homo sapiens), Q9HCT0. recombinant FGF22 thermal shift, SYPRO orange fluorescence; percent of sucrose octasulfate shift, DMSO zero. activity (Tm shift, normalised), % at 9.99 µM. 340,000 compounds, 1.5% hits. AID 651658, 2012;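 active = mean Tm shift, scaled 0 neutral to 100 positive control, at about 1.3% or above, every replicate too, limit read from the data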
# Target sequence (Q9HCT0 whole entry, looked up): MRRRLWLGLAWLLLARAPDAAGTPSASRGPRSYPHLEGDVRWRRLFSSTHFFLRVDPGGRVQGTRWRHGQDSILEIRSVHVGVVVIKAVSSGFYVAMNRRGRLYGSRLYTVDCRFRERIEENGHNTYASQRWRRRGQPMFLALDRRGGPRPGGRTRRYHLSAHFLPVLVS
# PGC1a acetyl inh: inhibitors of PGC1a acetylation signal, primary screen, cell-based, U2OS, AlphaScreen, inhibitor mode. AlphaScreen anti-acetyl-lysine; with virally co-expressed GCN5 acetyltransferase. inhibition, % at 15.6 µM. 350,000 compounds, 0.17% hits;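 active = every replicate shows inhibition of at least 40%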;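 also: 0% = neutral control wells and 100% = positive control wells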
# rRNA inh HTS: reduced GFP signal of wild-type E. coli, primary screen, bacterial rRNA inhibitor project, GFP/RFP fluorescence, OD600, single point | 350,000 compounds, 1.6% hits | GFP signal change (wild-type ribosome), % (concentration not given with the values) | E. coli WT GFP vs humanized-ribosome RFP mutants, 24 h; stronger effect = lower value; DMSO median 0, no signal -100 | AID 720706, 2013;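 active = significant combined selectivity score with lowered wild-type GFP, culture density cut under 30%, mutant RFP and density less affected; inactive = any of these conditions unmet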
# Cneo AK release: Cryptococcus neoformans cell lysis inducers, primary screen, AK release luminescence, single concentration; C. neoformans lysis, adenylate kinase release luminescence, 4 h; normalised: neutral wells 0, clomiphene wells 100; lysis activity, % at 15 µM; 360,000 compounds, 0.2% hits;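 active = mean lysis activity across replicates of at least 80%, whatever share of replicates individually reach that level; inactive = mean lysis activity below 80%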
#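 read-out = cell lysis signal | test system = log-phase Cryptococcus neoformans yeast cells | input = cells at 5 × 10^6 per mL | medium = fresh YPD growth medium | signal = luminescent adenylate kinase detection reagent | timing = 4 h at 37 °C static, read 1 h later | dosing = single dose | controls = Clomiphene as positive lysis control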
# Env fusion inh: inhibitors of HIV-1 Env-driven cell-cell fusion, primary screen, HeLa-JRFL effector, CEM21 target cells, luciferase; 360,000 compounds, 1.1% hits; AID 651610, 2012; inhibition, % at 12.3 µM;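 active = mean replicate inhibition score of at least 50 and every replicate individually at or above 50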;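 also: 0% = plate neutral controls and 100% = maraviroc near 300 nM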
# ERAP1 HTS inh: human ERAP1 aminopeptidase inhibitors, primary screen, biochemical, single point, plate reader. 340,000 compounds, 0.15% hits. inhibition, % at 10.7 µM. recombinant ERAP1, Leu-AMC fluorescence, 60 min. AID 652197, 2013;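 active = mean replicate inhibition of at least 30%, or all replicates individually reaching that 30% level; inactive = mean below 30% and not every replicate reaching it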;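 also: 0% = neutral control wells and 100% = L-leucinethiol positive control wells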
# The depositor's hits bear a star; x = no result given; [ ] = another dose, or the depositor's remark.
SMILES,FGF22 binding,PGC1a acetyl inh,rRNA inh HTS,Cneo AK release,Env fusion inh,ERAP1 HTS inh
COc1ccc(-c2n(Cc3ccccc3)c3ccccc3[n+]2Cc2ccccc2)cc1,0,x,-46,x,70*,-1
Nc1nonc1-n1nnc(C(=O)N/N=C/c2cccs2)c1CSc1ccccc1,0,-1,0,-2,-3,4
COc1ccc(N2CCN(c3ccnc4cc(Cl)ccc34)CC2)cc1,-1,x,-2,1,12,-2
C=CCOc1ccc(C[C@H](N)C(=O)NC[C@H]2O[C@@H](n3cc(C)c(=O)[nH]c3=O)C[C@@H]2O)cc1,0,1,4,-1,12,0
O=C(c1cn[nH]c1)N1CCc2c([nH]c3ccccc23)C1c1c(F)cccc1Cl (stereo not given),44*,-9,-31,x,-33,-5
CCn1c(-c2ccc(C)cc2)nn(CC(=O)NCCc2ccccc2)c1=S,x,x,x,x,76*,x
Cc1ccc(S(=O)(=O)N(C)C[C@@H]2OCCCC[C@@H](C)Oc3ccc(NC(=O)Nc4c(C)noc4C)cc3C(=O)N([C@H](C)CO)C[C@H]2C)cc1,0,19,0,4,4[16.7 µM],4
CNC(=O)C[C@@H]1CC[C@H]2[C@@H](COC[C@@H](O)CN2S(=O)(=O)c2cccc(Cl)c2)O1,0,-20,1,2,-9[16.7 µM],-1
OCCNc1nc(Nc2ccccc2Oc2ccccc2)nc(N2CCCC2)n1,0,x,-25,5,-22,2
CCOc1cccc2sc(NC(=O)CC)nc12,0,10,-19*,1,x,-1
CC1=CC(c2ccc(Cl)cc2)n2nc(NC(=O)c3ccccc3)nc2N1 (stereo not given),x,-1,x,1,x,x
O=C(C[C@@H]1CC[C@H]2[C@@H](COC[C@@H](O)CN2Cc2ccc(Cl)cc2)O1)NCc1cccc(F)c1,0,-6,-15,104*,x,2
Cc1ccc(OCC(O)CN2C(=O)NC(C)(C)C2=O)cc1C (stereo not given),0,1,0,0,-7,-2
Nc1nc(Nc2cccc(F)c2)nc(N2CCOCC2)c1[N+](=O)[O-],0,-10,-29*,-7,11,5
CC(C)(c1ccc(O)c([N+](=O)[O-])c1)c1ccc(O)c([N+](=O)[O-])c1,0,4,-8,0,-9,-3
CCNC(=O)C[C@@H]1CC[C@@H]2[C@H](COC[C@@H](O)CN2C(=O)c2ccccn2)O1,0,2,4,1,65*[16.7 µM],0
CCCn1c(N)c(C(=O)CSc2nnc(C3CC3)n2Cc2ccccc2)c(=O)n(C)c1=O,0,x,5,1,x,-2
C[C@@H]1CN([C@H](C)CO)C(=O)Cc2cc(NC(=O)Nc3ccc4c(c3)OCO4)ccc2O[C@@H]1CN(C)S(=O)(=O)c1ccccc1,-1,-9,0,x,-28[16.7 µM],6
CC[C@@H]1C/C=C\C[C@@H](c2ccc(OC)cc2OC)NC(=O)[C@H](C)CC(=O)N1,x,x,0,x,x,x
O=C(NCCc1ccccc1F)c1ccc2c(c1)OCCO2,0,-5,-5,-9,76*,2
COc1ccc(S(=O)(=O)Nc2cccc(-c3ccc4nncn4n3)c2)cc1,0,x,-1,2,14,1
c1ccc(Cn2ncc3c(Nc4ccccc4)ncnc32)cc1,0,x,-27*,-1,24,4
CCN=c1scc(C)n1/N=C/c1ccc(O)c(O)c1O,x,1,x,-5,-11,x
COc1ccccc1-c1noc2ncnc(Nc3ccc4c(c3)OCO4)c12,0,6,7,2,8,2
Cc1ccc(S(=O)(=O)NCc2ccc(C(=O)N3CCN(c4ccccn4)CC3)cc2)cc1,x,-5,-17,0,16,4
SMILES,FGF22 binding,PGC1a acetyl inh,rRNA inh HTS,Cneo AK release,Env fusion inh,ERAP1 HTS inh
CCN(Cc1ccc(OC)c(F)c1)C(C)C(=O)Nc1ccc(S(=O)(=O)N2CCCC2)cc1 (stereo not given),0,-25,1,x,57*,-5
N=c1c2c(n(Cc3ccc(Br)cc3)c3c1CCC3)CCCC2,43*,x,-59,x,70*,0
c1ccn2c(c1)nc1c2nc2ccccn21,x,-37,x,1,-111,x
CCCCCN(C(=O)NC(=O)Nc1ccc(C)cc1C)S(C)(=O)=O,43*,2,-5,x,-12,1
COc1cccc(S(=O)(=O)N[C@@H]2C=C[C@H](CC(=O)NCc3ccccc3)O[C@H]2CO)c1,0,-3,1,-1,3[16.7 µM],0
CC=Cc1ccc2n(c1=O)C[C@@H]1[C@@H](CO)[C@H](C(=O)NCc3ccccn3)[C@H]2N1C (mixture of isomers),0,x,3,-4,-3[16.7 µM],1
CC(C)OP(=O)(Nc1cccc2ccccc12)OC(C)C,0,-13,-1,0,94*,5
CCOC(=O)C1CCCN(c2cc(C)nc3cc(-c4ccc(Cl)cc4)nn23)C1 (stereo not given),x,-3,x,2,x,x
CS(=O)(=O)NN1C(=O)c2ccccc2NC12CCCC2,43*,-5,18,x,-3,-6
COc1ccc(C(=O)/C=C/c2ccc(N3CCCCC3)c([N+](=O)[O-])c2)cc1,x,x,x,x,2,x
O=C(OCc1cc([N+](=O)[O-])cc2c1OCOC2)c1ccccn1,43*,x,7,x,-12,3
NCC[C@H]1CC[C@@H](NC(=O)c2ccccc2F)[C@H](CO)O1,x,9,4,x,x,x
O=C(C1CC1)N1CC2(C1)[C@@H](c1ccccc1)[C@@H](CO)N2C(=O)CC1CC1,x,-4,2,x,x,3
Cc1csc2ncc(C(=O)Nc3ccc4c(c3)OCCO4)c(=O)n12,0,-14,11,-3,-53,2
Cc1ccc(NC(=O)c2ccc(-c3nn(C)c(=O)c4ccccc34)cc2)cc1,x,x,-2,-1,75*,-3
O=C(NCC[C@@H]1CC[C@H](NS(=O)(=O)c2ccccc2)[C@@H](CO)O1)c1cc(Cl)cc(Cl)c1,0,-11,-5,9,11[16.7 µM],0
CC12CCC(=O)N1C(C(=O)Nc1cc(S(=O)(=O)N3CCCCCC3)ccc1OCC(F)(F)F)CS2 (stereo not given),0,x,-2,0,20,4
Cc1ccc(C)c(S(=O)(=O)N=Nc2c(O)[nH]c3ccccc23)c1,43*,-10,2,x,10,2
